OX1R antag-1: OX1R (human) antagonism. OX1R-expressing cells, FRET antagonist read-out. inhibition, % at 6.6 µM. 330,000 tested, 1.8% active. AID 485270; in the data active = inhibition mostly above about 38%, no sharp cut-off; inactive = mostly below about 40%;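 note: 0% = agonist challenge alone and 100% = reference antagonist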
CHO parental Ca: counter-screen for OX1R antagonists: effect in parental CHO cells; parental CHO-K1, ATP-induced calcium, Fluo-8 fluorescence; 330,000 tested, 0.63% active; inhibition, % at 5.6 µM;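 active = inhibition above that plate's mean sample inhibition plus 3 SD, cut at about 26% in these data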;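 note: 0% = ATP-challenged DMSO wells and 100% = DMSO wells without ATP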
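Assay system: parental CHO cells; Read-out basis: percent inhibition of ATP-evoked calcium rise, normalized to controls; Benchmarks: ATP and no-ATP DMSO wells; Compound dosing: single nominal dose of 5.6 µM per compound; Signal: Fluo-8 calcium dye fluorescence; Also added: ATP as calcium-mobilizing challenge; Repeats: singlicate.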
TAAR1 antag: human TAAR1 antagonism | Q96RJ0 | CHO RD-HGA16 TAAR1, Fluo-8 calcium fluorescence, antagonist | inhibition, % at 3 µM | 360,000 tested, 1.5% active | AID 624466;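 active = inhibition above a per-plate cutoff, the mean inhibition of test compounds on that plate plus 3 SD, cut at about 49% in these data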;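 note: 0% = DMSO plus EC80 beta-PEA response and 100% = DMSO alone without agonist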
Target sequence (Q96RJ0 whole entry, looked up): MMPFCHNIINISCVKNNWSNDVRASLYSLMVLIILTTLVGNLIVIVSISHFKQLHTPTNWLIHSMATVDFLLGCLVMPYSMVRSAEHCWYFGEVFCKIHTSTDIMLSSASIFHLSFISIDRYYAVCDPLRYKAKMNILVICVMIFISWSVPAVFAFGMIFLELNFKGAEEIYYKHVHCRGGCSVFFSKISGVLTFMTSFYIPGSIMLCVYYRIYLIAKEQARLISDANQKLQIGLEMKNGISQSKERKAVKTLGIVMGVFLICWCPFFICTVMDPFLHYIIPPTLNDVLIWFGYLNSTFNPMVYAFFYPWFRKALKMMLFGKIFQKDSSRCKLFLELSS
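Assay system: CHO-derived RD-HGA16 cells stably expressing human TAAR1 plus Gα16. Timing: 140 s kinetic read after compound, 140 s after agonist. Technique: kinetic Fluo-8 calcium fluorescence measurement. Measure: % inhibition of agonist calcium response.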
TAAR1 agonist: human TAAR1 agonism. Q96RJ0. CHO RD-HGA16 TAAR1, Fluo-8 calcium fluorescence; vehicle wells 0%, saturating PEA agonist 100%. activation, % at 3 µM. 360,000 tested, 0.99% active;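 active = activation above the mean activation of all test compounds in the run plus 3 SD, cut at about 38% in these data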
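Repeats: no replicates (n 1) | Material: CHO-derived RD-HGA16 cells with stable Gα16 and human TAAR1 | Technique: Kinetic Fluo-8 calcium fluorescence | Schedule: 17-24 h seeding, 75 min 37 °C dye, 30 min RT | Evaluation: % activation from peak over basal fluorescence ratio, DMSO-to-PEA scaled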
OX1R antag-2: human HCRTR1 antagonism | O43613 | 330,000 tested, 0.43% active | CHO/OX1R cells, Fluo-8 calcium fluorescence, orexin A | inhibition, % at 5 µM;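 active = inhibition above its plate's threshold, mean inhibition of all tested compounds on the plate plus 3 SD, cut at about 37% in these data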;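 note: 0% = orexin A challenge wells and 100% = SB-334867-A antagonist wells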
* = called active by the depositor. Compounds with a hit are over-represented: about 3.9% of the library has one in this group of screens.

What do the screens show for `OC[C@@H]1CN(Cc2ccc(Cl)cc2)C[C@H](n2cnc3c(NC4CC4)ncnc32)O1`?
TAAR1 antag: 5; TAAR1 agonist: 1

How did COc1cc2c(cc1OC)CN(c1ccc(-c3ccccc3OC)nn1)CC2 do in these assays?
OX1R antag-1: 34; CHO parental Ca: -5; OX1R antag-2: -19

How did Cc1cc(Cl)c(OCCOCCN2CCCCC2)c(Br)c1 do in these assays?
OX1R antag-1: 20; CHO parental Ca: -12; TAAR1 antag: 5; TAAR1 agonist: 3; OX1R antag-2: -17

How did CC1CC1C(=O)OCC(=O)NC(=O)c1ccc(C(C)(C)C)cc1 (centres undefined) do in these assays?
OX1R antag-1: 10; CHO parental Ca: -7; TAAR1 antag: 10; TAAR1 agonist: 18; OX1R antag-2: -22

Results for O=C(NCc1nc(-c2ccc(C(F)(F)F)cc2)no1)Nc1ccc(F)cc1F ?
OX1R antag-1: 9; CHO parental Ca: 12; TAAR1 antag: -8; TAAR1 agonist: 1; OX1R antag-2: -8

What do the screens show for `CCN(CC)C(=O)CSc1nc(-c2cccs2)cc(-c2cccs2)c1C#N`?
OX1R antag-1: 24; CHO parental Ca: 58*; TAAR1 antag: 61*; TAAR1 agonist: 5; OX1R antag-2: 3

How did NC1=NC(=O)/C(=C\c2cc([N+](=O)[O-])ccc2Cl)S1 do in these assays?
OX1R antag-1: 49*; CHO parental Ca: 4; TAAR1 antag: 5; TAAR1 agonist: 5; OX1R antag-2: -14

What do the screens show for `CC(C)C(C(=O)Nc1ccncc1)c1ccc(Cl)cc1` (centres undefined)?
OX1R antag-1: 7; CHO parental Ca: 1; TAAR1 antag: 37; TAAR1 agonist: 54*; OX1R antag-2: -1

What do the screens show for `O=C(Nc1nc2ccc(F)cc2s1)C1CCN(S(=O)(=O)c2cc([N+](=O)[O-])ccc2Cl)CC1`?
OX1R antag-1: 33; CHO parental Ca: 67*; TAAR1 antag: 36; TAAR1 agonist: 4; OX1R antag-2: 28

What do the screens show for `CN(Cc1ccccc1)C(=O)c1cccc(NC(=O)Cc2cccc(NC(=O)C3CCN(C(=O)CCc4ccccc4)CC3)c2)c1`?
TAAR1 antag: -3; TAAR1 agonist: 6

Results for CC1Cc2cc(S(=O)(=O)N3CCCCC3C)ccc2N1C(=O)C1CCC1 (centres undefined) ?
OX1R antag-1: 13; CHO parental Ca: 3; TAAR1 antag: -8; TAAR1 agonist: 3; OX1R antag-2: -4

Results for CCOc1cccc(-c2c(C(=O)N/N=C/c3ccc(C)o3)nnn2-c2nonc2N)c1 ?
OX1R antag-1: 11; CHO parental Ca: 5; TAAR1 antag: 24; TAAR1 agonist: 62*; OX1R antag-2: 4

How did CC(CC(=O)Nc1ncc([N+](=O)[O-])s1)c1ccccc1 (centres undefined) do in these assays?
OX1R antag-1: 35*; CHO parental Ca: 4; TAAR1 antag: 13; TAAR1 agonist: 3; OX1R antag-2: -11

What do the screens show for `CC(=O)c1ccc(-c2cnc3c(NC=O)cc(-c4ccccc4Oc4ccccc4)cn23)cc1`?
TAAR1 antag: 13; TAAR1 agonist: -1

Results for CSCCC(NC(=O)c1ccc([N+](=O)[O-])cc1Cl)C(=O)OCC(=O)N1CCN(C(C)=O)CC1 (centres undefined) ?
OX1R antag-1: 55*; CHO parental Ca: 1; TAAR1 antag: -20; TAAR1 agonist: 1; OX1R antag-2: -3

How did COc1ccc(-c2ccc(/C=C3\C(=O)N(c4ccccc4)N=C3c3ccccc3)o2)c([N+](=O)[O-])c1 do in these assays?
OX1R antag-1: 18; CHO parental Ca: -4; TAAR1 antag: -11; TAAR1 agonist: 14; OX1R antag-2: -1

How did Cc1ccc2cccc(NC(=S)NC(=O)c3ccn(C)n3)c2n1 do in these assays?
OX1R antag-1: 65*; CHO parental Ca: -42; TAAR1 antag: 11; TAAR1 agonist: 1; OX1R antag-2: 0

Results for OC(CNC1CCCC1)COc1ccc(-c2ccccc2)cc1 (centres undefined) ?
OX1R antag-1: 5; CHO parental Ca: -3; TAAR1 antag: 1; TAAR1 agonist: 13; OX1R antag-2: 2

Results for COc1ccc(-c2[nH]c3ccccc3c2SCCNC(=O)c2cc3ccccc3oc2=O)cc1 ?
OX1R antag-1: 42*; CHO parental Ca: -9; TAAR1 antag: 37; TAAR1 agonist: 5; OX1R antag-2: -16

From PubChem
